The chains are these.
B1: Osa-1-4 twister ribozyme (parent)
chain: CCGCCUAACACUGCCAAUGCCGGUCCCAAGCCCGGAUAAAAGUGGAGGGGGCGG

Variants of B1 are the subject of the data set. Kind of data set: self-cleavage, relative activity (ratio to wild type); higher = more cleavage; co-transcriptional. The essentials: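 A DNA template for a 54-nucleotide Oryza sativa twister ribozyme was synthesised with 97 % wild-type base and 1 % of each other base at the 48 positions downstream of the cleavage site. It was transcribed in vitro for 2 h at 37 °C, allowing co-transcriptional self-cleavage, then reverse-transcribed with a template-switching oligonucleotide, PCR-amplified and deep-sequenced. Cleavage status was scored from reads with or without upstream sequence. Relative activity is fraction cleaved normalised to wild type.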
As to G35C G49C, the self-cleavage worked out at 0.05. For A36C A40C the value was 0.05; for A36C A40U, 0.13. For the variant A36C A40G, the self-cleavage came to 0.12. G34U G50C: the self-cleavage was 0.39.

Regarding G34U G50U, the self-cleavage worked out at 0.73. In the case of G34U G50A, the self-cleavage came to 0.26. For G35C U18A the value was 0.84; for G35C U18G, 0.77; for G35C U18C, 0.56. Consider G34U U24A, for which the self-cleavage was found to be 0.15. With G34U U24C, the self-cleavage stood at 0.07.

Regarding G34U U24G, the self-cleavage was 0.03. With G34U U37G, the self-cleavage is 0.87.

On to G34U U37C, for which the self-cleavage turned out to be 0.84.

As to G34U U37A, the self-cleavage amounted to 0.79. With A36C C9A, the self-cleavage was 0.08. Consider A36C C9G, for which the self-cleavage is 0.11. For A36C C9U the value was 0.21; for G35A U18G, 0.79; for G35A U18C, 0.52. For G35A U18A the value was 0.79; for G35C G53A, 0.12; for G35C G53C, 0.06. With G35C G53U, the self-cleavage worked out at 0.09. Take G34C G42A: the self-cleavage was found to be 0.09. As to G34C G42C, the self-cleavage is 0.09. In the case of G34C G42U, the self-cleavage was found to be 0.04. On to G35A U43A, for which the self-cleavage worked out at 0.46. With G35A U43C, the self-cleavage was found to be 0.41.

As to G35A U43G, the self-cleavage stood at 0.12. As for G34A G35A, the self-cleavage worked out at 0.77.

As for G34A G35C, the self-cleavage turned out to be 0.29.

On to G34A G35U, for which the self-cleavage came out at 0.8. Turning to G34C U24C, the self-cleavage was determined as 0.06. For G34C U24A the value was 0.07; for G34C U24G, 0.02; for G35U G54C, 0.77.

Take G35U G54U: the self-cleavage came out at 0.8. G35U G54A: the self-cleavage was determined as 0.8. Take G35U G44A: the self-cleavage is 0.88. Consider G35U G44C, for which the self-cleavage was determined as 0.74. Take G35U G44U: the self-cleavage worked out at 0.74.

In the case of G34A U37A, the self-cleavage was 0.88.

On to G34A U37G, for which the self-cleavage is 0.88. Take G34A U37C: the self-cleavage was determined as 0.89. Then G34U G49A, with 0.11; and G34U G49U, with 0.11; and G34U G49C, with 0.06. For A36C A8U the value was 0.09; for A36C A8G, 0.14; for A36C A8C, 0.06. With G34U G47A, the self-cleavage came to 0.09.

G34U G47C: the self-cleavage was 0.05.

In the case of G34U G47U, the self-cleavage amounted to 0.1. For the variant C33U U24A, the self-cleavage was 0.14. C33U U24C: the self-cleavage stood at 0.06. Then C33U U24G, with 0.03. On to G34C G54C, for which the self-cleavage turned out to be 0.16. With G34C G54U, the self-cleavage amounted to 0.25. As to G34C G54A, the self-cleavage is 0.15. Then G35U G48U, with 0.08; and G35U G48C, with 0.07; and G35U G48A, with 0.09. For G34A G48C the value was 0.08; for G34A G48A, 0.08.

Turning to G34A G48U, the self-cleavage was 0.06. Then G34C G48A, with 0.06; and G34C G48U, with 0.05; and G34C G48C, with 0.05. For G35U G49U the value was 0.1; for G35U G49C, 0.06. For G35U G49A the value was 0.11; for G34A G53U, 0.13; for G34A G53C, 0.05. For the variant G34A G53A, the self-cleavage came to 0.49. For G34A G49U, the self-cleavage was determined as 0.1. In the case of G34A G49C, the self-cleavage came to 0.07.

With G34A G49A, the self-cleavage was 0.13.

G34C U18A: the self-cleavage is 0.43.

Regarding G34C U18C, the self-cleavage was 0.36. Consider G34C U18G, for which the self-cleavage amounted to 0.15. Consider C33U U12G, for which the self-cleavage turned out to be 0.08. Then C33U U12A, with 0.27. Regarding C33U U12C, the self-cleavage was determined as 0.11. In the case of G34U G44U, the self-cleavage is 0.5. For the variant G34U G44C, the self-cleavage was determined as 0.41. G34U G44A: the self-cleavage is 0.55. Take G34C G49C: the self-cleavage was found to be 0.06. Then G34C G49U, with 0.07; and G34C G49A, with 0.06; and A36C, with 0.86.

With G35A G42A, the self-cleavage came out at 0.44.

As to G35A G42U, the self-cleavage was determined as 0.08. In the case of G35A G42C, the self-cleavage came out at 0.17. For G34A G51U, the self-cleavage was determined as 0.1.

With G34A G51A, the self-cleavage was found to be 0.15. As to G34A G51C, the self-cleavage was 0.06. Then G35C G48C, with 0.04; and G35C G48U, with 0.04; and G35C G48A, with 0.05. As to G34A G47C, the self-cleavage stood at 0.08.

G34A G47A: the self-cleavage worked out at 0.13. On to G34A G47U, for which the self-cleavage is 0.1.

Regarding G35C G54C, the self-cleavage amounted to 0.13. As for G35C G54A, the self-cleavage was 0.2. Regarding G35C G54U, the self-cleavage is 0.36.

Turning to G35A G49A, the self-cleavage came to 0.18. Take G35A G49U: the self-cleavage worked out at 0.16. Regarding G35A G49C, the self-cleavage is 0.07. Regarding G34A U12A, the self-cleavage is 0.23. As to G34A U12C, the self-cleavage amounted to 0.19.

As for G34A U12G, the self-cleavage turned out to be 0.07. Regarding G34U G53C, the self-cleavage amounted to 0.05. Then G34U G53U, with 0.11; and G34U G53A, with 0.27; and G35A U24A, with 0.32.

For the variant G35A U24C, the self-cleavage stood at 0.08.

As to G35A U24G, the self-cleavage was determined as 0.03. For the variant A36C A38G, the self-cleavage worked out at 0.54. A36C A38C: the self-cleavage came out at 0.81.

Regarding A36C A38U, the self-cleavage was 0.79. Turning to G34C, the self-cleavage turned out to be 0.71. Turning to G34U, the self-cleavage was found to be 0.82. For the variant G34A, the self-cleavage amounted to 0.86.

For G35C G51U, the self-cleavage came to 0.06. On to G35C G51C, for which the self-cleavage stood at 0.05. Regarding G35C G51A, the self-cleavage is 0.09. For G35U U12C the value was 0.37; for G35U U12G, 0.08. For the variant G35U U12A, the self-cleavage was found to be 0.47. For the variant G34U G51C, the self-cleavage came out at 0.05. For G34U G51U, the self-cleavage was determined as 0.06. For G34U G51A, the self-cleavage worked out at 0.1. As for G35C U43G, the self-cleavage was determined as 0.1. For the variant G35C U43C, the self-cleavage stood at 0.09. As to G35C U43A, the self-cleavage amounted to 0.14.

Regarding G34C G44A, the self-cleavage amounted to 0.2.

Consider G34C G44C, for which the self-cleavage amounted to 0.14. In the case of G34C G44U, the self-cleavage is 0.16. Turning to C33U U18A, the self-cleavage stood at 0.81. As for C33U U18G, the self-cleavage turned out to be 0.48. For the variant C33U U18C, the self-cleavage was 0.63.

In the case of C33U G53U, the self-cleavage amounted to 0.13. Consider C33U G53C, for which the self-cleavage came out at 0.07. In the case of C33U G53A, the self-cleavage stood at 0.35. For A36C A46G, the self-cleavage came out at 0.06. For the variant A36C A46C, the self-cleavage turned out to be 0.07. On to A36C A46U, for which the self-cleavage turned out to be 0.05. In the case of G35A U12G, the self-cleavage turned out to be 0.06. Turning to G35A U12C, the self-cleavage is 0.48. Regarding G35A U12A, the self-cleavage came to 0.61. In the case of G35A G54U, the self-cleavage was found to be 0.81.

Turning to G35A G54A, the self-cleavage amounted to 0.85. As to G35A G54C, the self-cleavage was found to be 0.85. As to G34U U43G, the self-cleavage came to 0.07. As for G34U U43A, the self-cleavage turned out to be 0.11. Take G34U U43C: the self-cleavage was found to be 0.15. Take A36C A39U: the self-cleavage came to 0.15. As to A36C A39G, the self-cleavage was 0.2. Regarding A36C A39C, the self-cleavage was found to be 0.15. With G35U G51C, the self-cleavage was 0.06. As for G35U G51A, the self-cleavage is 0.25. As for G35U G51U, the self-cleavage was determined as 0.15. For G34C U37G the value was 0.66. As to G34C U37A, the self-cleavage amounted to 0.6.

Take G34C U37C: the self-cleavage worked out at 0.65.

For the origin of these results see the RNAGym collection of RNA variant scans (doi:10.1002/anie.201605470).
